TRPC4 block: TRPC4 (mouse) channel inhibition | Q9QUQ5 | 300,000 tested, 0.39% active | HEK293 TRPC4beta/mu-opioid, DAMGO-evoked Fluo4 calcium flux; active compounds read low | B-score at 10 µM;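 active = B-score over 3 SD under the library average, no early fluorescence shift, positive overall ratio signal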
Target sequence (Q9QUQ5 whole entry, looked up): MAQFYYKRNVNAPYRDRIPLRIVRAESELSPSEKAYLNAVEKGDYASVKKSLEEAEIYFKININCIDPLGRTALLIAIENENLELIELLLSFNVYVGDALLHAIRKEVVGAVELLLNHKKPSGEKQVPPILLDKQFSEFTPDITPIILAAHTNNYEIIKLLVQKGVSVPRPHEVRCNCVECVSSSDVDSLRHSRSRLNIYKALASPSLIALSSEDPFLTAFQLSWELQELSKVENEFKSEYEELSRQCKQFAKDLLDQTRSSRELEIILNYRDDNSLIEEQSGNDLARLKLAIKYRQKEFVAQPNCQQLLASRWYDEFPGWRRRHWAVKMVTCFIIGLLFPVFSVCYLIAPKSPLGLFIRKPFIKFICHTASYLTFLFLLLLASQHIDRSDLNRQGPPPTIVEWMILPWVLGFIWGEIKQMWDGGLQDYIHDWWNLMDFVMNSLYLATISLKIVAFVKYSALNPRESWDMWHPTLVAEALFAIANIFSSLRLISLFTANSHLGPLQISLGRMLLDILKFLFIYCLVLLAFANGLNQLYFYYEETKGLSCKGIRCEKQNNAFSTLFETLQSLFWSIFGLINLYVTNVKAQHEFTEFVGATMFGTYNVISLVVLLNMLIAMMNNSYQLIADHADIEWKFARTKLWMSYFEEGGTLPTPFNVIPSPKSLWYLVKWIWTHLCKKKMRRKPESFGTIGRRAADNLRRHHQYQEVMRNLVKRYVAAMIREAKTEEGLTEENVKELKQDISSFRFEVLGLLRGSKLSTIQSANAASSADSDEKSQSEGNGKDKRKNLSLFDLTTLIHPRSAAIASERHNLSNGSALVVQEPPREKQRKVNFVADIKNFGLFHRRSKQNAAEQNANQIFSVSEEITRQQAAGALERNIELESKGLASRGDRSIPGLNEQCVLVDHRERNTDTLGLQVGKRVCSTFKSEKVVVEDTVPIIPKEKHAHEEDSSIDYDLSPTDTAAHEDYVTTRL
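Assay system: TRPC4beta/mu-opioid receptor HEK293 cell line; compound dosing: single concentration per test compound; detection: Fluo4 Ca2+ flux fluorescence; evaluation: per-well B score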
TRPC4 act: activators of mouse TRPC4 channel. Q9QUQ5. HEK293 TRPC4beta/mu-opioid, Fluo4 calcium fluorescence; active compounds read high. B-score at 10 µM. 310,000 tested, 0.49% active. AID 2237;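 active = B-score above 5 SD of library B-scores, and initial fluorescence ratio not above library mean plus 5 SD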;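 note: positive B-score marks a calcium rise read as TRPC4 activation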
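system = HEK293 cells stably co-expressing mouse TRPC4beta and mu-opioid receptor | schedule = Fluo4 dye loading 45 min at room temperature, 110 s recording | measure = B-scored integrated calcium fluorescence ratio | signal = Fluo4 calcium-sensitive dye fluorescence, kinetic, 1 Hz baseline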
TRPC6 activator: activators of mouse TRPC6 channel. HEK293-TRPC6 membrane potential dye fluorescence; active compounds read high. 310,000 tested, 0.13% active. B-score at 10 µM;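 active = B-score of the integrated fluorescence ratio above library mean plus 3 SD, and starting fluorescence ratio within library mean plus 5 SD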;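 note: higher score means more depolarization so channel activation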
TRPC6 inh: blocks the mouse TRPC6 cation channel; 310,000 tested, 1.1% active; Q61143; B-score at 10 µM; HEK293-TRPC6, membrane potential dye, ACh-evoked depolarization; active compounds read low;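 active = B-score under library mean minus 3 SD, initial fluorescence not abnormally high, positive integrated signal ratio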;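 note: B-score derived from integrated fluorescence ratio over the kinetic read; more negative B-score means stronger inhibition of depolarization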
TRPC4 potent: TRPC4 (mouse) allosteric potentiation; Q9QUQ5; HEK293 TRPC4beta/mu-opioid, DAMGO EC20, Fluo-4 Ca2+ flux; active compounds read high; B-score at 10 µM; 310,000 tested, 0.42% active;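 active = B-score of calcium response area above 5 SD of library B-scores, with initial fluorescence ratio within 5 SD of library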;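 note: B-score of integrated fluorescence ratio over time as area under calcium response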
TRPC4 sel inh 2: second selectivity test of TRPC6 inhibitors: effect on mouse TRPC4; shares compounds with TRPC6 inh; HEK293 TRPC4/MOR, membrane potential dye fluorescence; channel activated by saturating DAMGO dose; inhibition, % at 10 µM; 920 tested, 42% active;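 active = compounds whose fluorescence signal differed from control wells by over 3 SD, either direction, in both duplicate plates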
TRPC4 spec: mouse TRPC4 off-target activity of TRPC6 inhibitors. shares compounds with TRPC6 inh. activity change, negative = inhibition, % at 10 µM. HEK293 TRPC4/mu-opioid, membrane potential fluorescence. 920 tested, 61% active. AID 2777;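 active = rise or fall in signal beyond 3 SD of buffer-only wells in both replicate plates, either sign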;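 note: integrated kinetic ratio of fluorescence range over baseline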
HEK293 MPD ctr 2-1: parental HEK293 nonspecific activity of TRPC6 inhibitors, second screen. parental HEK293 membrane potential dye fluorescence; maximal acetylcholine challenge after compound addition. shares compounds with TRPC6 inh. 920 tested, 31% active. signal change vs control, % at 10 µM;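 active = membrane potential signal moving either way by over 3 SD of the maximum-effect control, in both duplicate plates, meaning non-specific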
HEK293 MPD ctr-1: counter-screen for TRPC6 inhibitors: effect in parental HEK293 cells | shares compounds with TRPC6 inh | parental HEK293 membrane potential dye fluorescence | membrane potential signal change, % at 10 µM | 920 tested, 60% active | AID 2780;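 active = membrane potential signal shifting up or down by more than 3 SD of buffer-only wells, on both duplicate plates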
HEK293 MPD ctr-2: parental HEK293 nonspecific activity of TRPC6 modulators. shares compounds with TRPC6 inh. membrane potential dye fluorescence. 2,400 tested, 51% active. AID 488924. membrane potential signal change, % at 10 µM;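 active = membrane potential signal moves up or down beyond 5 SD from buffer-only wells, on both duplicate plates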
HEK293 MPD ctr 2-2: second check of TRPC6 modulator effects in parental HEK293 cells; AID 488926; membrane potential dye fluorescence; after compound, maximal acetylcholine stimulation; 2,400 tested, 14% active; inhibition, % at 10 µM; shares compounds with TRPC6 inh;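 active = membrane potential signal drops by more than 5 SD from the mean control signal, in both duplicate plates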;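 note: plate controls were acetylcholine ECmax control wells for no effect and buffer only wells for full effect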
TRPC4/MOR mod: mouse TRPC4 off-target activity of TRPC6 modulators; shares compounds with TRPC6 inh; HEK293 TRPC4/mu-opioid, membrane potential fluorescence; percent change from control (negative = decrease, positive = increase), % at 10 µM; 2,400 tested, 69% active;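 active = membrane potential signal moved up or down beyond 5 SD of buffer control wells, in both duplicate plates, actives on both sides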;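 note: plate controls were assay buffer wells for no effect and DAMGO maximal-effect wells for full effect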
TRPC4 ctr inh 2: second check of whether TRPC6 modulators also affect mouse TRPC4 | shares compounds with TRPC6 inh | HEK293 TRPC4/mu-opioid, membrane potential dye fluorescence; stimulated with maximal-effect DAMGO | inhibition, % at 10 µM | 2,400 tested, 55% active;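 active = drop in membrane potential signal beyond 5 SD of the control wells in both duplicate plates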;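 note: TRPC4 counter screen for TRPC6 hits run under conditions tuned for TRPC6 not TRPC4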
TRPC6 inh conf: mouse TRPC6 inhibitor confirmation. shares compounds with TRPC6 inh. HEK293-TRPC6, membrane potential dye, ACh-evoked depolarization. inhibition, % at 10 µM. 3,300 tested, 43% active. AID 488960;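 active = fluorescence ratio falls more than 5 SD below the full-stimulation control mean, in both duplicate runs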;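 note: integrated fluorescence ratio of peak minus minimum over baseline after agonist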
TRPC6 act conf: mouse TRPC6 activator confirmation | shares compounds with TRPC6 inh | 2,800 tested, 11% active | HEK293-TRPC6 membrane potential dye fluorescence, FDSS | activation, % at 10 µM | AID 488961;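 active = ratio signal rise beyond 5 SD above unstimulated control wells' mean, seen in both duplicate runs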;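 note: plate controls were buffer EC0 wells for no effect and acetylcholine ECmax response for full effect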
Starred values were filed as active, the others as inactive; i = inactive; nt = no result given; + = active, no number. Shown are actives, neighbours in structure and some others; about 2.3% of the full set was active somewhere.

SMILES	TRPC4 block	TRPC4 act	TRPC6 activator	TRPC6 inh	TRPC4 potent	HEK293 MPD ctr-2	HEK293 MPD ctr 2-2	TRPC4/MOR mod	TRPC4 ctr inh 2	TRPC6 inh conf	TRPC6 act conf	others
Cc1ccc(NS(=O)(=O)c2ccc(NC(=O)c3ccccc3C(=O)O)cc2)cc1C	i	i	i	i	i	nt	nt	nt	nt	nt	nt
OCCN(CC#CC(O)(c1ccccc1)c1cccc(F)c1)CCO (stereo not drawn)	i	i	i	i	i	nt	nt	nt	nt	nt	nt
Cc1cc(SCc2cccc([N+](=O)[O-])c2)nc(=O)[nH]1	i	i	i	i	i	nt	nt	nt	nt	nt	nt
CCCCNC(=O)c1onc(CSc2ccccn2)c1C(=O)NCCCC	i	i	i	i	i	nt	nt	nt	nt	nt	nt
CC(/C=N/n1c(-c2cccnc2)n[nH]c1=S)=C\c1ccccc1	i	i	i	i	i	nt	nt	nt	nt	nt	nt
CCC(C)NC(=O)COCc1cc(-c2ccc3c(c2)OCO3)on1 (stereo not drawn)	i	i	i	i	i	nt	nt	nt	nt	nt	nt
Cc1nn(-c2cc(N3CCCCCC3)ccc2[N+](=O)[O-])c(=O)c2ccccc12	i	i	i	i	i	nt	nt	nt	nt	nt	nt
CCC1CCCCN1CCn1c(=S)[nH]c2cc(OC)c(OC)cc2c1=O (stereo not drawn)	i	i	i	-6.26*	i	i	i	10.0%*	27.5%*	i	i
CC(=O)c1ccc(Nc2cc(C)nc3c(C)cc(C)cc23)cc1	-6*	i	i	-6.86*	i	nt	nt	nt	nt	i	i	TRPC4 sel inh 2=i;TRPC4 spec=-20.6%*;HEK293 MPD ctr 2-1=i;HEK293 MPD ctr-1=-327.0%*
N=c1c(-c2nc3ccccc3[nH]2)cc(C(=O)c2cccs2)nn1-c1ccc(Cl)cc1	i	i	i	-6.2*	i	i	i	-19.0%*	56.5%*	i	i
Cc1ccc(NC(=O)CCC(=O)n2nc(C)cc2C)c(C)c1	i	i	i	-5.88*	i	i	i	i	i	i	i
CC(=O)NC(=S)NNC(=O)CCc1ccccc1	i	i	i	i	i	nt	nt	nt	nt	nt	nt
Cn1c(=O)c2c(nc(CN3CCc4ccccc4C3)n2Cc2ccccc2)n(C)c1=O	i	i	i	-5.65*	46*	i	i	109.0%*	68.5%*	i	nt
COc1ccc(-c2c[n+]3c(n2-c2ccccc2)SCC3)cc1	i	i	i	-8.24*	i	nt	nt	nt	nt	62.9%*	i	TRPC4 sel inh 2=i;TRPC4 spec=-11.6%*;HEK293 MPD ctr 2-1=-12.0%*;HEK293 MPD ctr-1=-172.5%*
CCOc1ccc2c(c1)-c1c(ssc1=S)C(C)(C)N2C(=O)CSC1=NCCS1	i	i	i	i	i	nt	nt	nt	nt	nt	nt
COc1ccc(Cn2c(-c3ccc(Br)cc3)c[n+]3ccccc23)cc1	i	i	i	-12.6*	i	-269.0%*	i	-47.0%*	48.5%*	59.5%*	i
CC1CC(C)CN(S(=O)(=O)c2ccc3c(c2)CC(C)N3C(=O)C2CC2)C1 (stereo not drawn)	i	i	i	i	i	nt	nt	nt	nt	nt	nt
O=C(Nc1cccc(Br)c1)c1ccc(Cl)c(S(=O)(=O)N2CCOCC2)c1	i	i	i	i	i	nt	nt	nt	nt	nt	nt
COc1ccc(-c2n[nH]c(C)c2-c2ccc(Cl)cc2)c(O)c1	i	i	i	i	i	nt	nt	nt	nt	nt	nt
CCOc1ccc(N(C)c2ccc(/C=C3/SC(=S)NC3=O)cc2)cc1	i	i	18*	i	i	i	i	81.5%*	i	i	i
COc1ccccc1C(CNC(=O)C(C)(C)Oc1ccc(Cl)cc1)N1CCCC1 (stereo not drawn)	i	i	i	-5.73*	i	194.0%*	i	33.0%*	41.5%*	52.5%*	nt
CCOC(=O)c1cnc2c(C)cccc2c1NCCCN1CCOCC1	i	i	i	-6.75*	i	nt	nt	nt	nt	i	i	TRPC4 sel inh 2=58.5%*;TRPC4 spec=i;HEK293 MPD ctr 2-1=-31.0%*;HEK293 MPD ctr-1=i
CCCN(CCC)c1nc(-c2ccccn2)nc2ccccc12	i	i	i	-5.55*	i	i	77.5%*	i	67.5%*	76.0%*	i
CN(C)c1cc[n+](CC(=O)c2ccc(-c3ccccc3)cc2)cc1	i	i	i	-7.68*	i	nt	nt	nt	nt	i	nt	TRPC4 sel inh 2=i;TRPC4 spec=-0.5%*;HEK293 MPD ctr 2-1=47.0%*;HEK293 MPD ctr-1=3.3%*
O=C(NC1CCCCC1)C(c1ccccn1)N(C(=O)Cc1cccs1)c1ccc(Cl)cc1 (stereo not drawn)	i	i	i	-6.9*	i	nt	nt	nt	nt	i	nt	TRPC4 sel inh 2=i;TRPC4 spec=22.0%*;HEK293 MPD ctr 2-1=i;HEK293 MPD ctr-1=10.6%*
C=CCn1c(=N)n(CC(=O)c2ccc(Br)s2)c2ccccc21	i	i	i	-8.03*	i	nt	nt	nt	nt	64.5%*	i	TRPC4 sel inh 2=13.0%*;TRPC4 spec=16.9%*;HEK293 MPD ctr 2-1=i;HEK293 MPD ctr-1=i
CN(C1=C(NC(=O)c2ccc(Cl)cc2)C(=O)c2ccccc2C1=O)c1ccccc1	i	i	i	-5.14*	i	-99.5%*	i	-31.5%*	65.0%*	i	i
O=C1CCC([N+](=O)[O-])C(c2ccccc2C(F)(F)F)N1 (stereo not drawn)	i	i	i	-5.14*	i	i	i	i	i	i	i
CCOc1ccc(S(=O)(=O)Nc2cccc(C(=O)NCC(C)(C)N3CCOCC3)c2)cc1	i	i	i	i	i	nt	nt	nt	nt	nt	nt
